Results on 25 molecules are retold here after ChEMBL document CHEMBL4339228, “Identification of Isoform 2 Acid-Sensing Ion Channel Inhibitors as Tool Compounds for Target Validation Studies in CNS” (ACS Med Chem Lett, 2019).

Series [1] has as its target T1, Acid-sensing ion channel 1 (Mus musculus, UniProt Q6NXK8).
T1 sequence (Q6NXK8 whole entry): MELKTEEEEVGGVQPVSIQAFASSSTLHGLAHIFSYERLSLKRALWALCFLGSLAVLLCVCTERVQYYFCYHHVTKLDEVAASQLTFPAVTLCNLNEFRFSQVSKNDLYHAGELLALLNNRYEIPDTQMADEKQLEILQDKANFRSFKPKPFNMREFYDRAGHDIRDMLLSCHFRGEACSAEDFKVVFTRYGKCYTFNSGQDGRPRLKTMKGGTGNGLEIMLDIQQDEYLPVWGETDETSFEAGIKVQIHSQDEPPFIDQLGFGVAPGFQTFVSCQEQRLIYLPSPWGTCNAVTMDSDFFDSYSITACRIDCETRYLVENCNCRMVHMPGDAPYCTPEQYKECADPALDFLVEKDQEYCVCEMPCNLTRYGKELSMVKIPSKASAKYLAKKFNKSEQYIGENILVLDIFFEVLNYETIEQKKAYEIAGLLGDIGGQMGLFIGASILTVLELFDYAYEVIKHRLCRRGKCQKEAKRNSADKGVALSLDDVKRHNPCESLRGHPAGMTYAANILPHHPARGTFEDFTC
As to the kind of experiment: Inhibition of pH 6.6-stimulated mouse ASIC1a homomer expressed in CHOK1 cells assessed as reduction in channel activation by VSD fluorescence assay. It counts as cell-based.

Series [2] has as its target T2, Acid-sensing ion channel 2 (Mus musculus, UniProt Q925H0).
T2 sequence (Q925H0 whole entry): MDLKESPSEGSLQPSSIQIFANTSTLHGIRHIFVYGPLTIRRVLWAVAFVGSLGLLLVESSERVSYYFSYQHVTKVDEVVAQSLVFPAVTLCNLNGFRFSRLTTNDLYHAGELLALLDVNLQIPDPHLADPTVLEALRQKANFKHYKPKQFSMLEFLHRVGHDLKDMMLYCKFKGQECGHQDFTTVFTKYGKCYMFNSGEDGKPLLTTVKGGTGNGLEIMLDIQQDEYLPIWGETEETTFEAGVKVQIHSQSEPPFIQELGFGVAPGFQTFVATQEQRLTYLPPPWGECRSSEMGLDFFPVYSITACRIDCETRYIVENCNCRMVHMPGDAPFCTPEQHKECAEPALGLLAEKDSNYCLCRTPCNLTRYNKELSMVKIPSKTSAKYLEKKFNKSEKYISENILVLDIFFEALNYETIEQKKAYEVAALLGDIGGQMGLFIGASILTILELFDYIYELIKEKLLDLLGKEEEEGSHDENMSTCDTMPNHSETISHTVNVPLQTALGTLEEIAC
Kind of series: Inhibition of pH 5.5-stimulated mouse ASIC2a homomer expressed in CHOK1 cells assessed as reduction in channel activation by VSD fluorescence assay. Type of series: cell-based.

Series [3] concerns the target T3, Acid-sensing ion channel 1/2 (Mus musculus, UniProt Q6NXK8+Q925H0).
T3 sequence (Q6NXK8 whole entry): T1 sequence (Q6NXK8 whole entry)
T3 sequence (Q925H0 whole entry): T2 sequence (Q925H0 whole entry)
Kind of series: Inhibition of pH 6.25-stimulated mouse ASIC1a/2a […] expressed in CHOK1 cells assessed as reduction in channel activation by VSD fluorescence assay. It counts as cell-based.

Series [4] is described as follows: Volume of distribution in NMRI mouse at 1 mg/kg, iv by LC-MS/MS analysis. Type of series: ADME, organism-based. Particulars: in vivo.
Series [5] in a line: Cmax in NMRI mouse at 3 mg/kg, po by LC-MS/MS analysis. Particulars: in vivo. Details: dose 3 mg/kg, route oral. It counts as ADME, organism-based.
The target of the next series is T4, Cytochrome P450 1A2 (Homo sapiens, UniProt P05177).
T4 sequence (P05177 whole entry): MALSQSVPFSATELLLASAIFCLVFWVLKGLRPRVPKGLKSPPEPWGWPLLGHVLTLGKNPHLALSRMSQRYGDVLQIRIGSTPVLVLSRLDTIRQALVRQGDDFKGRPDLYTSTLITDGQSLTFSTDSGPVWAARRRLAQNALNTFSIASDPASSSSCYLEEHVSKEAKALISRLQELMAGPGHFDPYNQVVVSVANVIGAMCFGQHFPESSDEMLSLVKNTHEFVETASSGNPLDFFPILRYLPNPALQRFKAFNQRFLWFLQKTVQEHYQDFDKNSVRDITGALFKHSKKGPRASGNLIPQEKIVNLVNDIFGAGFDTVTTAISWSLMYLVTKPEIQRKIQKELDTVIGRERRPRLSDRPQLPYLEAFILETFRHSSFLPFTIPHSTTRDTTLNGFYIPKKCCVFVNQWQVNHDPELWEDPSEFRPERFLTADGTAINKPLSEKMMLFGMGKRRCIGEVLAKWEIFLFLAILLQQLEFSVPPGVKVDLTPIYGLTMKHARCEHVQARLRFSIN
Kind of series: Inhibition of CYP1A2 (unknown origin) using pro-luciferin substrates in presence of NADPH by firefly luciferase reporter gene based P450-Glo assay. It counts as ADME. In general terms: In a reporter assay the amount or activity of a reporter protein is the signal.

The nature of series [6]: Kinetic solubility of the compound at pH 7.4. It counts as physicochemical. Particulars: buffer, read-out: Kinetic_solubility.
Series [7] in a line: Ratio of drug level in brain to plasma of NMRI mouse at 1 mg/kg, iv measured after 2 to 8 hrs post dose. Type of series: ADME, organism-based. Particulars: read-out: BPR.
The target of the next series is albumin (Homo sapiens, UniProt P02768). As to the kind of experiment: Binding affinity to human serum albumin by NMR-based analysis. Particulars: read-out: PPB (converted). It counts as ADME.
Series [8] in a line: Clearance in NMRI mouse at 1 mg/kg, iv by LC-MS/MS analysis. It counts as ADME, organism-based. Particulars: in vivo.
Series [9] concerns the target Voltage-gated inwardly rectifying potassium channel KCNH2 (Homo sapiens, UniProt Q12809). As to the kind of experiment: Inhibition of human ERG incubated for 4 hrs by fluorescence polarization assay. An outline of the steps:
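Human ERG inhibition measured at concentrations up to 30 μM.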

The nature of series [10]: Oral bioavailability in NMRI mouse at 3 mg/kg by LC-MS/MS analysis. It counts as ADME, organism-based. Particulars: in vivo.

In brackets after ≈: the same amount, converted by molar mass.

Chain of albumin (P02768 whole entry): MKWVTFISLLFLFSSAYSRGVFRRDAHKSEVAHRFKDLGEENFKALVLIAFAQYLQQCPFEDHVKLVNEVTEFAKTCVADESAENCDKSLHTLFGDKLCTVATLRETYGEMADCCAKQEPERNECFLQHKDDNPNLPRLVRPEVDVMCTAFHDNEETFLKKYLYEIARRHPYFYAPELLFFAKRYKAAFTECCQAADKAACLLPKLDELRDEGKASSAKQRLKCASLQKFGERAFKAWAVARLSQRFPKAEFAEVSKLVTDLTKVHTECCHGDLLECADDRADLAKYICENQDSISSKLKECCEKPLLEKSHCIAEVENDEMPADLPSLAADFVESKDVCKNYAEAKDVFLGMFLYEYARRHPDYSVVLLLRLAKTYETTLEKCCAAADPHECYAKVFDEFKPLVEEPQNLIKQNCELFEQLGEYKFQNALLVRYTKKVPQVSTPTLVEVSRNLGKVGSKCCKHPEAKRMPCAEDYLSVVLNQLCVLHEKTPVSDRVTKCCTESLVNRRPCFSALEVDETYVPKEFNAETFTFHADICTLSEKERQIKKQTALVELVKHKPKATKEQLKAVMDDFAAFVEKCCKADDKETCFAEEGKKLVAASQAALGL
Chain of Voltage-gated inwardly rectifying potassium channel KCNH2 (Q12809 whole entry): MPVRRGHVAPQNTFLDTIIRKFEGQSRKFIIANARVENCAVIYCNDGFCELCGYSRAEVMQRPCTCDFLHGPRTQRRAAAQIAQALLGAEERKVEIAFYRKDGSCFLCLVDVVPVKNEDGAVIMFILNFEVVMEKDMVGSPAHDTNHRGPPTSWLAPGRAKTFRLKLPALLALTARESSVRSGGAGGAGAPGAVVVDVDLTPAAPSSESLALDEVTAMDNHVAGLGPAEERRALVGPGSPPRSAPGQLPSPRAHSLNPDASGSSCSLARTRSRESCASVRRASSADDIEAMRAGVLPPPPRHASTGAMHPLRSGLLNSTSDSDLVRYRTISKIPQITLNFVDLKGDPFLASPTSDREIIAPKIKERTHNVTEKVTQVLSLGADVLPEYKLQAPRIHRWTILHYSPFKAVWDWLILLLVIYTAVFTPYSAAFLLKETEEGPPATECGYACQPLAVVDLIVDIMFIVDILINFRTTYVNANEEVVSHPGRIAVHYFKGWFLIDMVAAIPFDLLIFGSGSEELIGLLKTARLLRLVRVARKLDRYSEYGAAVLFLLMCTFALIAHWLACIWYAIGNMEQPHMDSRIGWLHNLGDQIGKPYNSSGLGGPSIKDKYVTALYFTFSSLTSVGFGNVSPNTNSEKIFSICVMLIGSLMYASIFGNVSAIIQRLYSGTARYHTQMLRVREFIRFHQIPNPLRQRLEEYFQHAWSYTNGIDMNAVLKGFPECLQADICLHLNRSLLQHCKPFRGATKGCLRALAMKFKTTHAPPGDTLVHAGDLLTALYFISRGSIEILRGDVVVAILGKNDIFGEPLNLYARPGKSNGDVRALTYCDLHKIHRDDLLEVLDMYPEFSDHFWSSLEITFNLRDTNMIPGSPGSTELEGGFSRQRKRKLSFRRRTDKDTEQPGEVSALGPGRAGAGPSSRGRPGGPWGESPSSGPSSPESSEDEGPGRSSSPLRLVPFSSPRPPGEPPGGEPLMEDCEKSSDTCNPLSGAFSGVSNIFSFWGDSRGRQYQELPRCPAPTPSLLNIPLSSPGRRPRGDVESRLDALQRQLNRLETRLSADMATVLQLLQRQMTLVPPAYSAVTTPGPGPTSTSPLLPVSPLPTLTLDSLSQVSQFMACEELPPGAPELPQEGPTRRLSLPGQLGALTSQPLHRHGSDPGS

As a reminder, the IC50 is the concentration at which inhibition is half-maximal. Turning to `COc1ccc(-c2c(C)nn(-c3ccc(CN)cc3)c2C)cc1`, the IC50 in series [1] was greater than 30 µM; in [2] it was 16.3 µM; in series [3], greater than 30 µM.
For the molecule `Cc1ccc(-c2c(C)nn(-c3ccc(CN)cc3)c2C)cn1`, the IC50 in series [1], in series [2] and in [3] was greater than 30 µM each time.
Consider `NCc1ccc(-n2cc(-c3ccc(F)cc3)cn2)cc1`, for which the IC50 in series [1], in series [2] and in [3] was greater than 30 µM throughout.
In the case of `Cc1nn(-c2ccc3c(c2)NCC3)c(C)c1-c1ccc(F)cc1`, the IC50 in series [1], in series [2] and in series [3] was greater than 30 µM each time.
As to `Cc1nn(-c2ncnc3c2CN(C)C3)c(C)c1-c1cccc(F)c1`, the IC50 in series [1], in [2] and in series [3] was greater than 30 µM in each case.
`Cc1ccc(-c2c(C)nn(-c3ccc(CN)cc3)c2C)cc1F`: the IC50 in [1], in series [2] and in series [3] was greater than 30 µM throughout.
Take `Cc1nn(-c2ccc3c(c2)NCC3)c(C)c1-c1cccc(F)c1`: the IC50 in series [1], in series [2] and in series [3] was greater than 30 µM in each case.
Regarding `Cc1nn(Cc2ccc(CN)cc2)c(C)c1-c1ccc(F)cc1`, the IC50 in [1] was greater than 30 µM; in [2], 16.8 µM; in series [3], greater than 30 µM.
With `Cc1nn(-c2ccc(CN)nc2)c(C)c1-c1ccc(F)cc1`, the IC50 in [1], in series [2] and in series [3] was greater than 30 µM in each case.
As usually defined, the Vd is the apparent volume that relates the amount in the body to the concentration in plasma or blood. A higher Vd goes with extensive tissue distribution. The term Cmax denotes the highest concentration seen after dosing. One may read the clearance as a measure of how efficiently the substance is removed, as volume per time. The bioavailability is the share of a dose that reaches the circulation, judged against a reference dose that is usually intravenous. A high value points to much systemic uptake. With `Cc1nn(-c2ccc(CN)cc2)c(C)c1-c1ccc(F)cc1`, the Vd in series [4] stood at 50.9 L/kg. The molecule also gave a Cmax in [5] of 90 nM. For the same molecule, the IC50 is greater than 30 µM in [1]; 0.4 µM on Cytochrome P450 1A2; 18.9 µM in series [2]; 10.9 µM in [3]; greater than 30 µM in series [9]. Also, the solubility kinetic in series [6] was determined as 73 µg/mL (≈ 247 µM). The Kp in series [7] is 61. The fraction unbound on albumin is 0.07. For the same molecule, the clearance in [8] stood at 224 mL/min/kg. Moreover, the bioavailability in series [10] worked out at 60%.
For `Cc1nn(-c2ccc(C(C)N)cc2)c(C)c1-c1ccc(F)cc1` (configuration not stated), the values for the IC50 in series [1], in series [2] and in [3] were greater than 30 µM, 8.7 µM and greater than 30 µM, respectively.
As for `Cc1nn(-c2ccc(CN)cc2)c(C)c1-c1ccc(Cl)cc1`, the IC50 in [1], in series [2] and in series [3] was greater than 30 µM each time.
In turn, `Cc1nn(-c2ncnc3c2CNC3)c(C)c1-c1ccc(F)cc1` gave a Vd in series [4] of 1.4 L/kg. This molecule displayed a Cmax in [5] of 2600 nM. The IC50 in [1] was greater than 30 µM; on Cytochrome P450 1A2, 0.8 µM; in series [2], 17 µM; in [3], greater than 30 µM; in [9], greater than 30 µM. Moreover, the solubility kinetic in series [6] is 32 µg/mL (≈ 103 µM). Besides, the Kp in series [7] was 1.3. At albumin, the fraction unbound was 0.06. The molecule further had a clearance in series [8] of 34 mL/min/kg. The same molecule yielded a bioavailability in [10] of 100%.
With `N=C(N)c1ccc(/N=N/Nc2ccc(C(=N)N)cc2)cc1` [DIMINAZENE], the IC50 in series [1] came out at 56.9 µM; in series [2], 169 µM; in series [3] it was 45.2 µM.
In the same order, the values of `Cc1nn(-c2ccc(CN)cc2)c(C)c1-c1ccc(C(F)(F)F)cc1` are greater than 30 µM, greater than 30 µM and greater than 30 µM.
In the same order, the values of `Cc1ccc(-c2c(C)nn(-c3ccc(CN)cc3)c2C)cc1` are greater than 30 µM, 8.8 µM and greater than 30 µM.
For the molecule `Cc1nn(-c2ccc(CCN)cc2)c(C)c1-c1ccc(F)cc1`, the values for the IC50 in series [1], in series [2] and in series [3] were greater than 30 µM, 11.7 µM and greater than 30 µM, respectively.
Turning to `Cc1nn(-c2ccc(CN)cc2)c(C)c1-c1ccc(CN)cc1`, the IC50 in series [1], in series [2] and in [3] was greater than 30 µM throughout.
Regarding `Cc1nn(-c2ccc(CN)cc2)c(C)c1-c1cccc(F)c1`, the figures for the half-inhibitory concentration (IC50) in [1], in series [2] and in series [3] were greater than 30 µM, 4.3 µM and greater than 30 µM, respectively.
Regarding `Cc1nn(-c2ccc(C#N)cc2)c(C)c1-c1ccc(F)cc1`, the half-inhibitory concentration (IC50) in [1], in series [2] and in series [3] was greater than 30 µM in each case.
Consider `Cc1nn(-c2ccc(CN)cn2)c(C)c1-c1ccc(F)cc1`, for which the IC50 in series [1] was greater than 30 µM; in [2], 6.1 µM; in series [3], 8.5 µM.
In the same order, the values of `Cc1nn(-c2cccc(CN)c2)c(C)c1-c1ccc(F)cc1` are greater than 30 µM, 15.6 µM and greater than 30 µM.
In the same order, the values of `Cc1nn(-c2ccc3c(c2)CNC3)c(C)c1-c1cccc(F)c1` are greater than 30 µM, 9.9 µM and 11.3 µM.
In the same order, the values of `Cc1nn(-c2ncnc3c2CNC3)c(C)c1-c1cccc(F)c1` are greater than 30 µM, greater than 30 µM and greater than 30 µM.
For `Cc1nn(-c2ccc3c(c2)CNC3)c(C)c1-c1ccc(F)cc1`, the half-maximal inhibitory concentration (IC50) in series [1] was greater than 30 µM; on Cytochrome P450 1A2, 0.2 µM; in series [2], 8.2 µM; in series [3] it was greater than 30 µM; in series [9], greater than 30 µM. The solubility kinetic in [6] was 56 µg/mL (≈ 182 µM). Moreover, the fraction unbound on albumin is 0.05.
